Reference: PMC5152947 (Journal of molecular structure, 2016)
Where “and” joins values, the source holds several entries; their conditions need not be identical. Equal entries are not always repeated. Where two headings read alike, the source gives them in different places.

Assays:
[1] = system: supercoiled pBR322 plasmid DNA; test: Chemical nuclease activity, agarose gel electrophoresis; format: biochemical; conditions: 50 and 100 μM, 1 h, 37 °C
Procedure, shortened: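 Supercoiled pBR322 (0.1 mg/mL) was incubated 1 h with complex in Tris buffer (50 mM Tris, 18 mM NaCl, pH 8.2), in the dark or under UV exposure, aerobic. Loading buffer quench, then 1% agarose gel in TBE (pH 8.2) at 70 V for 1 h. Gels stained with ethidium bromide ([…], 30 min), imaged under UV, and scored for nicked Form II.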

[2] = target: human serum albumin (HSA) (Homo sapiens, UniProt P02768); test: Fluorescence quenching titration of human serum albumin; format: binding; conditions: for static quenching constant KS: combined quenching analysis
Sequence of human serum albumin (HSA) (P02768 25-609): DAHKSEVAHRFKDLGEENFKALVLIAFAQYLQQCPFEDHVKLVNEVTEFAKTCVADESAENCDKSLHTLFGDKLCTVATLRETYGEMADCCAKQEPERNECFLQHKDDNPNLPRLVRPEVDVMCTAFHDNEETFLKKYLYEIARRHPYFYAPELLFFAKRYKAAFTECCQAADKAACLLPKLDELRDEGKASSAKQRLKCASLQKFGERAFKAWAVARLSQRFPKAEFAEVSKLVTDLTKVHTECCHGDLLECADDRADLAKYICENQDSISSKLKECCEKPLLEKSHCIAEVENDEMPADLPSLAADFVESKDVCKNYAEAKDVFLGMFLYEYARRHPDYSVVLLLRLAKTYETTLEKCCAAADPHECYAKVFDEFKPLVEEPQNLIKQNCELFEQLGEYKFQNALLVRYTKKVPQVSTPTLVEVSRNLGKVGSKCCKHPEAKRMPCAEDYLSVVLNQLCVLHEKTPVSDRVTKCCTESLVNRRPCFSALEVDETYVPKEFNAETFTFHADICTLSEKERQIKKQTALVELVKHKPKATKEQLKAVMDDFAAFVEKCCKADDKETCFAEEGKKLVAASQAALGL

[3] = system: Caco-2 (human epithelial colorectal adenocarcinoma) cells; test: Cytotoxicity assay; conditions: for TI (therapeutic index) = (IC50)CCD-18Co/(IC50)cancer cells, Caco-2: 72 h; for IC50: read-out: IC50 Caco-2
[4] = system: HCT-116 (human colon carcinoma) cells; test: Cytotoxicity assay; format: cell-based; conditions: for TI (therapeutic index) = (IC50)CCD-18Co/(IC50)cancer cells, HCT-116: 72 h; for IC50: read-out: IC50 HCT-116
[5] = system: CCD-18Co (human colon fibroblasts); test: Cytotoxicity assay; format: cell-based; conditions: read-out: IC50 CCD-18Co

Compound | cleavage of pBR322 DNA [1] | Modified Stern-Volmer K ([2]; 298 K) [M⁻¹] | Modified Stern-Volmer f (fraction of fluorophore initially accessible) ([2]; 298 K) | Scatchard K ([2]; 298 K) [M⁻¹] | Scatchard n (number of binding sites) ([2]; 298 K) | Modified Stern-Volmer K ([2]; 303 K) [M⁻¹] | Modified Stern-Volmer f (fraction of fluorophore initially accessible) ([2]; 303 K) | Scatchard K ([2]; 303 K) [M⁻¹] | Scatchard n (number of binding sites) ([2]; 303 K) | TI (therapeutic index) = (IC50)CCD-18Co/(IC50)cancer cells, Caco-2 [3] | IC50 ([3]; 24 h incubation) [µM] | IC50 ([3]; 48 h incubation) [µM] | IC50 ([3]; 72 h incubation) [µM] | TI (therapeutic index) = (IC50)CCD-18Co/(IC50)cancer cells, HCT-116 [4] | IC50 ([4]; 24 h incubation) [µM] | IC50 ([4]; 48 h incubation) [µM] | IC50 ([4]; 72 h incubation) [µM] | IC50 ([5]; 24 h incubation, normal cells) [µM] | IC50 ([5]; 48 h incubation, normal cells) [µM] | IC50 ([5]; 72 h incubation, normal cells) [µM] | other results
Ga(PhATSC)3·H2O [Complex 3] | both the Form II and Form III (linear DNA) being present | 302000 | 0.93 | 26300 | 0.96 | 231000 | 1.1 | 20800 | 1.1 | 0.97 | 78.7 ± 5.3 | 58 ± 1.5 | 44.1 ± 3.6 | 1.33 | 79 ± 1.1 | 56 ± 1.7 | 32.1 ± 2.4 | 80.9 ± 2.6 | 59.2 ± 2.6 | 42.9 ± 1.3 | static quenching constant KS ([2]; 298 K): 20400 M⁻¹; static quenching constant KS ([2]; 303 K): 33500 M⁻¹; Modified Stern-Volmer K ([2]; 308 K): 325000 M⁻¹; Modified Stern-Volmer f (fraction of fluorophore initially accessible) ([2]; 308 K): 1.0; Scatchard K ([2]; 308 K): 28800 M⁻¹; Scatchard n (number of binding sites) ([2]; 308 K): 1.1
COc1cc([C@@H]2c3cc4c(cc3[C@@H](O[C@@H]3O[C@@H]5CO[C@@H](C)O[C@H]5[C@H](O)[C@H]3O)[C@H]3COC(=O)[C@H]23)OCO4)cc(OC)c1O [Etoposide, reference compound] |  |  |  |  |  |  |  |  |  | 2.71 |  |  |  | 3.07 |  |  |  |  |  |  | IC50 ([3]; Homo sapiens, Caco-2, 24 h): 23 ± 0.9 µM; IC50 ([3]; Homo sapiens, Caco-2, 48 h): 18.9 ± 1.6 µM; IC50 ([3]; Homo sapiens, Caco-2, 72 h): 16.2 ± 1.7 µM; IC50 ([4]; Homo sapiens, HCT-116, 24 h): 28.9 ± 2 µM; IC50 ([4]; Homo sapiens, HCT-116, 48 h): 26.9 ± 1.5 µM; IC50 ([4]; Homo sapiens, HCT-116, 72 h): 14.3 ± 1.4 µM; IC50 ([5]; Homo sapiens, CCD-18Co, 24 h): 51.2 ± 1.1 µM; IC50 ([5]; Homo sapiens, CCD-18Co, 48 h): 48.7 ± 3.1 µM; IC50 ([5]; Homo sapiens, CCD-18Co, 72 h): 43.9 ± 1.8 µM
Ga(EtATSC)3·0.25C2H5OH [Complex 2] | cleavage of the DNA occurred | 308000 | 1.1 | 29700 | 1.1 | 169000 | 1.3 | 17600 | 1.1 | 5 and 5.14 | 23.1 ± 2.1 | 18.7 ± 1.7 | 11.6 ± 1.1 | 1.98 | 49.9 ± 2.5 | 43.6 ± 2.1 | 30.1 ± 1.1 | 78.6 ± 2.1 | 60.6 ± 2 | 59.5 ± 2.5 | 
